In assay [1] the test system is CEM (human lymphocyte) cells. As to the kind of experiment: Cytostatic activity: inhibition of tumor cell proliferation. It is filed as cell-based. As to conditions: read-out: IC50 (50% inhibitory concentration). A digest of the protocol: (§1)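 Exponentially growing tumour cells were seeded in 96-well plates with a range of test-compound concentrations: CEM lymphocytes at 75,000 cells/well for 3 days, HeLa cervix carcinoma cells at 20,000 cells/well for 4 days. Viable cells were counted with a Coulter counter. The 50% value is the concentration inhibiting tumour cell proliferation by 50%.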

The subject of assay [2] is MDCK, HEL, CrFK, HeLa and CEM cells. The assay can be described thus: Cytostatic activity over the cell culture panel of Table 4. It is filed as cell-based. As to conditions: read-out: IC50, range over the cell cultures.
The subject of assay [3] is HEL (human lung fibroblast) cells. As to the kind of experiment: Cytostatic activity: inhibition of cell proliferation. It counts as cell-based. As to conditions: read-out: IC50 (50% inhibitory concentration).
The subject of assay [4] is HeLa (human cervix carcinoma) cells. As to the kind of experiment: Cytostatic activity: inhibition of tumor cell proliferation. It counts as cell-based. To be noted: read-out: IC50 (50% inhibitory concentration). An outline of the steps:
as §1

The test system of assay [5] is HCMV AD-169 strain. The assay can be described thus: Antiviral assay: inhibition of virus-induced cytopathicity in HEL cell cultures. To be noted: Human betaherpesvirus 5, AD169, HEL, read-out: EC50 against HCMV AD-169 strain. It counts as cell-based, human cytomegalovirus.
In assay [6] the test system is HCMV Davis strain. Described as above. It is filed as cell-based, human cytomegalovirus. To be noted: Human betaherpesvirus 5, HEL, read-out: EC50 against HCMV Davis strain.

Each structure is given as a SMILES string. Read-outs that look alike come from different tables or passages of the source.

With `N.N.[Cl][Pt][Cl]` [cisplatinum, reference compound], the IC50 in assay [1] (CEM cells) was 2.2 µM.
In the case of `S=C(NN=Cc1ccc(Cl)s1)Nc1ccccc1` [Compound 2, 5-Chlorothiophene-2-carboxaldehyde-N(4)phenyl thiosemicarbazone], the IC50 in assay [2] is 7.1 to 57.8 µM; in assay [1] (Homo sapiens, CCRF-CEM), 10 µM; in assay [3], 10.4 µM; in assay [4] it was 7.1 µM.
Consider `Nc1nc(O)c2ncn(COC(CO)CO)c2n1` [ganciclovir], for which the EC50 in assay [5] came to 5 µM; in assay [6], 3.4 µM.

Values taken from paper PMC7126824 (European Journal of Medicinal Chemistry, 2011).
